Assay results as given in ChEMBL document CHEMBL1128345, “Derivatives of 2-[[N-(Aminocarbonyl)-N-hydroxyamino]methyl]-1,4- benzodioxan as orally active 5-lipoxygenase inhibitors” (J Med Chem, 1995).
Several values for one entry are separate records, joined by “and”; a condition that tells them apart may be missing. Equal values may be shown once.

Assays:
[1] = Duration of action of 5-LO was defined as the period of time from maximum inhibition of A-23187-stimulated LTB4 formation to the time where 50% of maximum inhibition is reached
Outline: (§1)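 Dogs got a single iv or oral dose. Whole blood was drawn at set times afterwards and stimulated ex vivo with the calcium ionophore A23187. LTB4 was measured by radioimmunoassay, and inhibition was taken as the change from the pre-dose LTB4 value. DA, the time from maximum inhibition to 50% of maximum, was read graphically from the plot of percent inhibition vs time.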

[2] = molecular target: T1, Polyunsaturated fatty acid 5-lipoxygenase (Homo sapiens) (UniProt P09917); assay: Ex vivo inhibition of 5-lipoxygenase was determined by the measurement of A-23187-stimulated LTB4 production in dog blood at 24h, following intravenous administration at the dose of 1.0 mg/kg; format: functional, organism-based; parameters: dose 1 mg/kg; settings: Canis lupus familiaris, target entry is the homologue from another species
T1 sequence (whole entry): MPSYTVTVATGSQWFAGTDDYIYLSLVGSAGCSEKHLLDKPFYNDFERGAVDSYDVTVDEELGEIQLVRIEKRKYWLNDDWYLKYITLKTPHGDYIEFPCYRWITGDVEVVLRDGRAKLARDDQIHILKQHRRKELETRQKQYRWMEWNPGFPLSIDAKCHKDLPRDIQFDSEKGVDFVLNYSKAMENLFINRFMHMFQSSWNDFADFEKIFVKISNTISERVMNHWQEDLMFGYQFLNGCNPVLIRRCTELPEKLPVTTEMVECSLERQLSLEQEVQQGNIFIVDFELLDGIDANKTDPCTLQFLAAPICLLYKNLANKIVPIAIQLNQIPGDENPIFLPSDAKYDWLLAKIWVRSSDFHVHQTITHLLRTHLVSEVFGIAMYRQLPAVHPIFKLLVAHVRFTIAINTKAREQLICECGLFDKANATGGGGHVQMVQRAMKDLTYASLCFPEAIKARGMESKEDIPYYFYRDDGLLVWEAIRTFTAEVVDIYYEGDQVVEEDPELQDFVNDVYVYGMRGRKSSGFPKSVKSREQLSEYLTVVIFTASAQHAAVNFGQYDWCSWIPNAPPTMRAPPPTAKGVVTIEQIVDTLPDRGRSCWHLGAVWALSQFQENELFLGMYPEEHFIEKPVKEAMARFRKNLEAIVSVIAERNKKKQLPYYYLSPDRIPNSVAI
Outline: (§2)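 Dogs received a single iv dose. Whole blood was sampled at the stated time after dosing and stimulated ex vivo with calcium ionophore A23187. LTB4 was quantitated by radioimmunoassay. Percent inhibition was calculated against each animal's pre-dose LTB4 value. One to three experiments were run per dose.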

[3] = molecular target: T1, Polyunsaturated fatty acid 5-lipoxygenase (Homo sapiens); assay: Ex vivo inhibition of 5-lipoxygenase was determined by the measurement of A-23187-stimulated LTB4 production in dog blood at 6.0h, following intravenous administration at the dose of 1.0 mg/kg; format: functional, organism-based; parameters: dose 1 mg/kg; settings: Canis lupus familiaris, target entry is the homologue from another species; outline: as §2
[4] = molecular target: T1, Polyunsaturated fatty acid 5-lipoxygenase (Homo sapiens); assay: Ex vivo inhibition of 5-lipoxygenase was determined by the measurement of A-23187-stimulated LTB4 production in dog blood at 9.0h, following intravenous administration at the dose of 1.0 mg/kg; format: functional, organism-based; parameters: dose 1 mg/kg; settings: Canis lupus familiaris, target entry is the homologue from another species; outline: as §2
[5] = molecular target: T1, Polyunsaturated fatty acid 5-lipoxygenase (Homo sapiens); assay: Ex vivo inhibition of 5-lipoxygenase was determined by the measurement of A-23187-stimulated LTB4 production in dog blood at 0.08h, following intravenous administration at the dose of 1.0 mg/kg; format: functional, organism-based; parameters: dose 1 mg/kg; settings: Canis lupus familiaris, target entry is the homologue from another species; outline: as §2
[6] = molecular target: T1, Polyunsaturated fatty acid 5-lipoxygenase (Homo sapiens); assay: Ex vivo inhibition of 5-lipoxygenase was determined by the measurement of A-23187-stimulated LTB4 production in dog blood at 0.25h, following intravenous administration at the dose of 1.0 mg/kg; format: functional, organism-based; parameters: dose 1 mg/kg; settings: Canis lupus familiaris, target entry is the homologue from another species
Outline: (§3)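 Dog ex vivo assay: compound given as a single iv dose. Whole blood drawn at set times after dosing was stimulated ex vivo with calcium ionophore A23187. LTB4 was quantitated by radioimmunoassay. Percent inhibition at each time point was calculated against the LTB4 value before dosing. n = 1–3 experiments per compound.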

[7] = molecular target: T1, Polyunsaturated fatty acid 5-lipoxygenase (Homo sapiens); assay: Ex vivo inhibition of 5-lipoxygenase was determined by the measurement of A-23187-stimulated LTB4 production in dog blood at 0.5h, following intravenous administration at the dose of 1.0 mg/kg; format: functional, organism-based; parameters: dose 1 mg/kg; settings: Canis lupus familiaris, target entry is the homologue from another species; outline: as §2
[8] = molecular target: T1, Polyunsaturated fatty acid 5-lipoxygenase (Homo sapiens); assay: Ex vivo inhibition of 5-lipoxygenase was determined by the measurement of A-23187-stimulated LTB4 production in dog blood at 1.0h, following intravenous administration at the dose of 1.0 mg/kg; format: functional, organism-based; parameters: dose 1 mg/kg; settings: Canis lupus familiaris, target entry is the homologue from another species; outline: as §2
[9] = Duration of action was defined as the period of time from maximum inhibition of A-23187-stimulated LTB4 formation to the time where 50% of maximum inhibition is reached; outline: as §1
[10] = molecular target: T1, Polyunsaturated fatty acid 5-lipoxygenase (Homo sapiens); assay: Ex vivo inhibition of 5-LO was determined by the measurement of A-23187-stimulated LTB4 production in dog blood at 24h, following intravenous administration at the dose of 1.0 mg/kg; format: functional, organism-based; parameters: dose 1 mg/kg; settings: Canis lupus familiaris, target entry is the homologue from another species; outline: as §2
[11] = molecular target: T1, Polyunsaturated fatty acid 5-lipoxygenase (Homo sapiens); assay: Ex vivo inhibition of 5-LO was determined by the measurement of A-23187-stimulated LTB4 production in dog blood at 6.0h, following intravenous administration at the dose of 1.0 mg/kg; format: functional, organism-based; parameters: dose 1 mg/kg; settings: Canis lupus familiaris, target entry is the homologue from another species; outline: as §2
[12] = molecular target: T1, Polyunsaturated fatty acid 5-lipoxygenase (Homo sapiens); assay: Ex vivo inhibition of 5-LO was determined by the measurement of A-23187-stimulated LTB4 production in dog blood at 9.0h, following intravenous administration at the dose of 1.0 mg/kg; format: functional, organism-based; parameters: dose 1 mg/kg; settings: Canis lupus familiaris, target entry is the homologue from another species; outline: as §2
[13] = molecular target: T1, Polyunsaturated fatty acid 5-lipoxygenase (Homo sapiens); assay: Ex vivo inhibition of 5-LO was determined by the measurement of A-23187-stimulated LTB4 production in dog blood at 0.08h, following intravenous administration at the dose of 1.0 mg/kg; format: functional, organism-based; parameters: dose 1 mg/kg; settings: Canis lupus familiaris, target entry is the homologue from another species; outline: as §2
[14] = molecular target: T1, Polyunsaturated fatty acid 5-lipoxygenase (Homo sapiens); assay: Ex vivo inhibition of 5-LO was determined by the measurement of A-23187-stimulated LTB4 production in dog blood at 0.25h, following intravenous administration at the dose of 1.0 mg/kg; format: functional, organism-based; parameters: dose 1 mg/kg; settings: Canis lupus familiaris, target entry is the homologue from another species; outline: as §3
[15] = molecular target: T1, Polyunsaturated fatty acid 5-lipoxygenase (Homo sapiens); assay: Ex vivo inhibition of 5-LO was determined by the measurement of A-23187-stimulated LTB4 production in dog blood at 0.5h, following intravenous administration at the dose of 1.0 mg/kg; format: functional, organism-based; parameters: dose 1 mg/kg; settings: Canis lupus familiaris, target entry is the homologue from another species; outline: as §2
[16] = molecular target: T1, Polyunsaturated fatty acid 5-lipoxygenase (Homo sapiens); assay: Ex vivo inhibition of 5-LO was determined by the measurement of A-23187-stimulated LTB4 production in dog blood at 1.0h, following intravenous administration at the dose of 1.0 mg/kg; format: functional, organism-based; parameters: dose 1 mg/kg; settings: Canis lupus familiaris, target entry is the homologue from another species; outline: as §2
[17] = molecular target: T1, Polyunsaturated fatty acid 5-lipoxygenase (Homo sapiens); assay: Ex vivo inhibition of 5-LO was determined by the measurement of A-23187-stimulated LTB4 production in dog blood at 3.0h, following intravenous administration at the dose of 1.0 mg/kg; format: functional, organism-based; parameters: dose 1 mg/kg; settings: Canis lupus familiaris, target entry is the homologue from another species; outline: as §2

SMILES | Duration of action [1] [h] | inhibition [2] [%] | inhibition [3] [%] | inhibition [4] | inhibition [5] [%] | inhibition [6] [%] | inhibition [7] [%] | inhibition [8] [%] | Duration of action [9] | inhibition [10] [%] | inhibition [11] [%] | inhibition [12] [%] | inhibition [13] [%] | inhibition [14] [%] | inhibition [15] [%] | inhibition [16] [%] | inhibition [17] [%]
NC(=O)N(O)C[C@H]1COc2ccc(Oc3ccc(F)cc3)cc2O1 | 8.4 | – | – | – | – | – | – | – | – | – | – | – | – | – | – | – | –
NC(=O)N(O)CC1COc2ccc(Oc3ccc(F)cc3)cc2O1 (stereo unspecified) | – | 17 | 63 | 34% and 48% | 94 | 98 | 94 | 92 | 8.2 h and 8.5 h | – | – | – | – | – | – | – | –
CNC(=O)N(O)CC1COc2ccc(Oc3ccccc3)cc2O1 (stereo unspecified) | – | 0 | 0 | 9% | 100 | 100 | 98 | 74 | 1.5 h | – | – | – | – | – | – | – | –
NC(=O)N(O)C[C@@H]1COc2ccc(Oc3ccc(F)cc3)cc2O1 | – | – | – | – | 100 | 100 | 100 | 100 | 3.8 h and 3.7 h | 0 | 15 | 0 | – | – | – | – | –
NC(=O)N(O)CC1COc2ccc(Oc3ccccc3)cc2O1 (stereo unspecified) | – | 4 | 22 | 0% | 100 | 100 | 100 | 100 | 4 h | – | – | – | – | – | – | – | –
CC(c1cc2ccccc2s1)N(O)C(N)=O (stereo unspecified) [ZILEUTON] | – | 27 | 56 | 47% | 96 | 94 | 91 | 87 | 8.5 h and 9.8 h | – | – | – | – | – | – | – | –
NC(=O)N(O)CC1COc2cc(Oc3ccccc3)ccc2O1 (stereo unspecified) | – | – | – | – | – | – | – | – | 1.7 h | 2 | 1 | 9 | 100 | 100 | 100 | 98 | 14
CCCCNC(=O)N(O)CC1COc2ccccc2O1 (stereo unspecified) | – | – | 0 | – | 100 | 100 | 64 | 45 | 0.7 h | – | – | – | – | – | – | – | –
